This note sets out measurements from paper PMC5010469 (Cancer research, 2016).

What all share (format): cell-based
One experiment concerns the target WASF3 complex (Homo sapiens, UniProt Q7L576). The experiment is described as follows: Immunoprecipitation of the WASF3 complex. The settings on record: IP of WASF3 from MDA-MB-231 cells, Figure 4f.
Experiment [1] has as its system MDA-MB-231 cells. The experiment is described as follows: Transwell invasion assay. Summed up: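 MDA-MB-231 breast cancer cells were obtained from ATCC and verified by SNP-CGH for characteristic cytogenetic changes. The panel included empty-vector parental cells and cells overexpressing full-length human NCKAP1 from a lentiviral vector. Cells were exposed to the RAC1-inhibitor test compound, with a dose series in one set. Invasion was read out in Transwell invasion assays run as previously described.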

The subject of experiment [2] is Hs578T cells. The experiment is described as follows: Cell proliferation assay. Particulars: NSC23766 treatment, Supplementary Figure 4.
Experiment [3] deals with MDA-MB-231 cells. Put plainly: Cell proliferation assay. The settings on record: MDA-MB-231, NSC23766 treatment; Supplementary Figure 4.
For another experiment, the system named is WASF3. The experiment is described as follows: Western blotting of WASF3 complex protein levels. Particulars: MDA-MB-231 and Hs578T cells, western blot; Figure 4e.
Experiment [4] has as its system Hs578T cells. The experiment is described as follows: Transwell invasion assay. The settings on record: dose series, Figure 4d.

Sequence of WASF3 complex (Q7L576 whole entry, one chain of several): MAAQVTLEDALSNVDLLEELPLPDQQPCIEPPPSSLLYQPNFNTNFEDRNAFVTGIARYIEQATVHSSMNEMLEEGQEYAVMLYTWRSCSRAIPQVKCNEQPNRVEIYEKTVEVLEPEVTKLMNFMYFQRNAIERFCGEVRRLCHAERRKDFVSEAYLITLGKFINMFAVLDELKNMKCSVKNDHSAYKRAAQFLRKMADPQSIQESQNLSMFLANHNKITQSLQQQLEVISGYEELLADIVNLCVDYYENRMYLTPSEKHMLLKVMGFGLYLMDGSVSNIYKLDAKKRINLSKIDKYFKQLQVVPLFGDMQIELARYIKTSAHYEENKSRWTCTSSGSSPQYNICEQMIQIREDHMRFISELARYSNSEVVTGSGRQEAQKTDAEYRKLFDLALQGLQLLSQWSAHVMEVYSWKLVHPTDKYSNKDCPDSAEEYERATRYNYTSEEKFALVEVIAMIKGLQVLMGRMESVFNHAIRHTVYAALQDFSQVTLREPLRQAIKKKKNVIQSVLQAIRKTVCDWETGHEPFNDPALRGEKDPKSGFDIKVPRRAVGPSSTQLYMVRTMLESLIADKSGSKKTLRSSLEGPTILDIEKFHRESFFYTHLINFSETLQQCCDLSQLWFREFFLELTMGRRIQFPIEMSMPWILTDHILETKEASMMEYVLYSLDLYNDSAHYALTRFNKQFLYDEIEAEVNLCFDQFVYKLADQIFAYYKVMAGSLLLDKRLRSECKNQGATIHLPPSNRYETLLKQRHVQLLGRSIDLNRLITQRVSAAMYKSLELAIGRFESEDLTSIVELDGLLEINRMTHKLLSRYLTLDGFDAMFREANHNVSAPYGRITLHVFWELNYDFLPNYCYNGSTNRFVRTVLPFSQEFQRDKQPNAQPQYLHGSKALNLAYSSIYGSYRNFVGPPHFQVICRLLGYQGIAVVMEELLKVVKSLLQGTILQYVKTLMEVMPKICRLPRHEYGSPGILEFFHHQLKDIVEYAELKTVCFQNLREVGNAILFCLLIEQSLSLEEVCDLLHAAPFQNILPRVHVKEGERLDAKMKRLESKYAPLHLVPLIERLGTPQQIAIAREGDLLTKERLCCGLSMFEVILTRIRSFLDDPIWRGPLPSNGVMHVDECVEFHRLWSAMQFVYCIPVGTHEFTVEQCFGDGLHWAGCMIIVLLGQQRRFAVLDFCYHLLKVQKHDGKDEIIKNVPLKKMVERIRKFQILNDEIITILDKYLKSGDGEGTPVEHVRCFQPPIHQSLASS

Consider `CCN(CC)CCCC(C)Nc1nc(C)cc(Nc2ccc3nc(C)cc(N)c3c2)n1` (stereo not shown) [NSC23766], for which the “RAC1 binding to the WASF3 complex” value at WASF3 complex (high dose 50 µM) is “significantly inhibited”. In addition, on WASF3 complex (high dose 50 µM), the WASF3 phosphorylation entry is recorded as “significantly inhibited”. For the same molecule, the “engagement of NCKAP1 with the WASF3 complex” value at WASF3 complex is recorded as “does not disrupt engagement of NCKAP1 with the WASF3 complex”. The effect on invasion entry with MDA-MB-231 cells [1] (MDA-MB-231, dose series, Figure 4d) is listed as “dose-dependent reduction in invasion”; in the experiment on MDA-MB-231 cells [1] (MDA-MB-231 cells overexpressing NCKAP1, Transwell, Figure 4h) it was “significant reduction in invasion”; in the experiment on MDA-MB-231 cells [1] (MDA-MB-231 parental cells containing the empty vector (EV), Transwell, Figure 4h), “significant reduction in invasion”; in the experiment on Hs578T cells [4], “dose-dependent reduction in invasion”. Further, the “effect on cell proliferation” value in the experiment on Hs578T cells [2] and with MDA-MB-231 cells [3] was “without affecting cell proliferation” throughout. Besides, in the experiment with WASF3, the “protein levels of WASF3, NCKAP1 and RAC1” value is recorded as “does not affect protein levels of either WASF3, NCKAP1 or RAC1”.
